Results pooled from the literature.
Each line is one published result; the experiments were not run side by side.
MAPK14: Mitogen-activated protein kinase 14 (MAPK14, Homo sapiens, UniProt Q16539)
MAPK14 T106M: Mitogen-activated protein kinase 14 (MAPK14, Homo sapiens, UniProt Q16539, T106M)

SMILES	target	effect on	mode	method	concentration	endpoint	value
COc1ccc2c(c1)O[C@@H](c1ccc(OC)c(OC)c1)C[C@H]2NC(=O)C1(c2ccc3c(c2)OC(F)(F)O3)CC1	MAPK14	cell-free assay		competition with immobilised ligand	1 µM	remaining binding	99%
O=C(Nc1cnn(-c2csc(C(=O)NC3COC3)c2)c1)Nc1c(F)cccc1Cl	MAPK14	enzyme activity	inhibitor		5 µM	remaining activity	105%
CC(C)(C)C(=O)c1sc(NC2CCCCC2)nc1N	MAPK14	enzyme activity	inhibitor		10 µM	remaining activity	102%
Cc1ccc(Nc2nccc(N(C)c3ccc4c(C)n(C)nc4c3)n2)cc1S(N)(=O)=O	MAPK14 T106M	enzyme activity	inhibitor		0.3 µM	inhibition	4%
c1ccc(CNc2nc(N3CCOc4ccccc43)nc3c2CCCC3)cc1	MAPK14	target engagement in cells	inhibitor	chemoproteomics	20 mM	inhibition	6.3%
CC(C)(C)c1nc2c(s1)c1nc(N)ncc1c1ccc(NS(=O)(=O)c3c(F)cccc3F)c(F)c12	MAPK14	enzyme activity	inhibitor	radiometric	1 µM	remaining activity	96%
CC(C)(O)[C@H]1CC[C@H](Nc2ccc3ncc(-c4cccc(C(F)(F)F)c4)n3n2)CC1	MAPK14	enzyme activity	inhibitor		1 µM	remaining activity	86.4%
Cn1c(=O)n(-c2ccc(C(C)(C)C#N)cc2)c2c3cc(-c4cnc5ccccc5c4)ccc3ncc21	MAPK14	enzyme activity	inhibitor		10 µM	remaining activity	111%
Nc1ncnc2occ(-c3ccc(NC(=O)Nc4cc(C(F)(F)F)ccc4F)cc3)c12	MAPK14	cell-free assay	inhibitor		20 µM	remaining signal	0%
N#Cc1c(NC(=O)c2cccc3ccccc23)sc2c1CCCC2	MAPK14	cell-free assay			0.5 µM	remaining signal	98.1%
COc1cc(Nc2cnc(C#N)c(O[C@H](C)CN(C)C)n2)ncc1-c1cnn(C)c1	MAPK14	enzyme activity	inhibitor	radiometric	1 µM	remaining activity	102%
N#CC1(c2ccccn2)CCN(Cc2cc(C(=O)N3CCCC3)c(=O)n3ccccc23)CC1	MAPK14	cell-free assay		competition with immobilised ligand	1 µM	remaining binding	86%
CNC(=O)c1cc(Oc2ccc(NC(=O)Nc3ccc(Cl)c(C(F)(F)F)c3)cc2)ccn1	MAPK14 T106M	enzyme activity	inhibitor		10 µM	inhibition	90%
Cc1noc([C@H]2C[C@@H](c3ccc(C(F)(F)F)cc3)CN(C(=O)N3CCS(=O)(=O)C3)C2)n1	MAPK14	cell-free assay		competition with immobilised ligand	1 µM	remaining binding	79%
O=C(Nc1cnn(-c2csc(C(=O)NC3COC3)c2)c1)Nc1ccccc1Cl	MAPK14	enzyme activity	inhibitor		5 µM	remaining activity	142%
CN([C@@H]1CCc2c(CC(=O)O)c3cc(S(C)(=O)=O)ccc3n2C1)S(=O)(=O)c1ccc(F)cc1	MAPK14	cell-free assay		competition with immobilised ligand	1 µM	remaining binding	100%
C#Cc1cccc(Nc2ncnc3cc(OCCOC)c(OCCOC)cc23)c1	MAPK14	cell-free assay			0.5 µM	remaining signal	95.3%
Cc1cc(NC(=O)c2cccc3cc(-c4cccc5[nH]nc(N)c45)ccc23)ccc1F	MAPK14	enzyme activity	inhibitor		0.1 µM	activity vs control	85%
O=C1NC(=O)c2cc(Nc3ccc(F)cc3)c(Nc3ccc(F)cc3)cc21	MAPK14	cell-free assay			0.5 µM	remaining signal	88.3%
CC1=C(C#N)[C@@H](c2ccc3[nH]nc(C)c3c2)C(C#N)=C(c2ccc(Cl)cc2)N1	MAPK14	cell-free assay		competition with immobilised ligand	1 µM	remaining binding	100%
c1nc2c(Nc3ccc4c(c3)OCCO4)nc(Nc3ccc4c(c3)OCCO4)nc2[nH]1	MAPK14	enzyme activity	inhibitor		10 µM	activity vs control	90%
Cc1cnc(NC2CCOCC2)nc1-n1cnc(C(=O)NC(CN)c2cc(F)cc(Cl)c2)c1 (stereo not shown)	MAPK14	enzyme activity	inhibitor	radiometric	1 µM	remaining activity	77%
O=C(NS(=O)(=O)c1ccc(NCC2CCOCC2)c([N+](=O)[O-])c1)c1ccc(N2CCN(Cc3ccc(C(F)(F)F)cc3-c3ccc(Cl)cc3)CC2)cc1Oc1cnc2[nH]ccc2c1	MAPK14	cell-free assay		competition with immobilised ligand	1 µM	remaining binding	97%
CN(C)C1CCN(CC#Cc2nn(C3CCCC3)c3nc(NCc4ccccc4)ncc23)C1 (stereo not shown)	MAPK14	enzyme activity	inhibitor	FRET	0.1 µM	inhibition	8%
CSc1cccnc1N1CCN(Cc2nc3ccccc3[nH]2)CC1	MAPK14	cell-free assay		competition with immobilised ligand	1 µM	remaining binding	100%
CCN(CC)CCNC(=O)c1c(C)[nH]c(/C=C2\C(=O)Nc3ccc(F)cc32)c1C	MAPK14 T106M	enzyme activity	inhibitor		10 µM	inhibition	9%
Cc1c(C(=O)O)cc(-c2ccc(C3CCNCC3)cc2)c2ccc(-c3ccc(C(F)(F)F)cc3)cc12	MAPK14	binding		competition with immobilised ligand	1 µM	remaining binding	100%
Cc1ccc(NC(=O)c2ccc(C)c(C(F)(F)F)c2)cc1C#Cc1nn(C2CCC(O)CC2)c2ncnc(N)c12 (stereo not shown)	MAPK14	cell-free assay			10 µM	remaining signal	3%
